Results published in ChEMBL document CHEMBL4257579, “Analogs of penfluridol as chemotherapeutic agents with reduced central nervous system activity” (Bioorg Med Chem Lett, 2018).

Tests used:
Format in all cases: cell-based
[1] = target: Alpha-2C adrenergic receptor (Homo sapiens, UniProt P18825); test: Displacement of [3H]Rauwolscine from human alpha 2C adrenergic receptor expressed in MDCK cells by radioligand binding assay
Method in brief: (§1)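 Ki values were calculated from the radioligand displacement data.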

[2] = target: Alpha-1D adrenergic receptor (Homo sapiens, UniProt P25100); test: Displacement of [3H]Prazosin from human alpha 1D adrenergic receptor expressed in HEK cells by radioligand binding assay; method in brief: as §1
Sequence of Alpha-1D adrenergic receptor (P25100 whole entry): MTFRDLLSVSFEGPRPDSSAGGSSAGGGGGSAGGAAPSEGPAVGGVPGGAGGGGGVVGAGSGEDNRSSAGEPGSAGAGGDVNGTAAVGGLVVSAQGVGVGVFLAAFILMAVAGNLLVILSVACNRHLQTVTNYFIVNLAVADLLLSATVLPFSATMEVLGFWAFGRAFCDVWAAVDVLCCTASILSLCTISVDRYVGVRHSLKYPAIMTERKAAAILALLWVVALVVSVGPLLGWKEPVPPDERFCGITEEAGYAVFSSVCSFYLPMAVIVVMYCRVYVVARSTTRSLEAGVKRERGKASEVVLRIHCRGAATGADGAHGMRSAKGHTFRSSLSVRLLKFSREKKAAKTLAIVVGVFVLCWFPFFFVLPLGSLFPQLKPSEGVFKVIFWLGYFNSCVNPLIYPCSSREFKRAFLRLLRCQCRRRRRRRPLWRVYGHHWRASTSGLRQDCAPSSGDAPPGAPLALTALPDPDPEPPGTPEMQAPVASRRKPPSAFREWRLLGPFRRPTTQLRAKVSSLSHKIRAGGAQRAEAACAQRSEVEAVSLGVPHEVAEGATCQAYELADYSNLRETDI

[3] = target: Alpha-2C adrenergic receptor (Homo sapiens) (UniProt P18825); test: Displacement of [3H]Rauwolscine from human alpha 2C adrenergic receptor expressed in MDCK cells by radioligand binding assay relative to control; conditions: concentration not given here
Sequence of Alpha-2C adrenergic receptor (Homo sapiens) (P18825 whole entry): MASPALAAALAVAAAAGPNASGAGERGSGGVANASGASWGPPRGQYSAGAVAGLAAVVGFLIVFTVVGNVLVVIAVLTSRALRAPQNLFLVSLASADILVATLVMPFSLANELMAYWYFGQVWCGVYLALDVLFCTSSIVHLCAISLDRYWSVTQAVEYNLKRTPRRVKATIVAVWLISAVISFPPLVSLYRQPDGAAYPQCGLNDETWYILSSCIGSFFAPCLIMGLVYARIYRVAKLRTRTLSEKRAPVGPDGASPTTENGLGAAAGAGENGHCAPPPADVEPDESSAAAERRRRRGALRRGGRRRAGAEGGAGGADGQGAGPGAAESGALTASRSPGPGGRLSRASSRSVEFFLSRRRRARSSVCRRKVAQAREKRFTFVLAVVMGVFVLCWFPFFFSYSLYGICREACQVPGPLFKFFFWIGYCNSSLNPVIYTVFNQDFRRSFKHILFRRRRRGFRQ

[4] = target: Beta-3 adrenergic receptor (Homo sapiens, UniProt P13945); test: Displacement of [3H]CGP12177 from human beta 3 adrenergic receptor expressed in HEK293FlpIN cells by radioligand binding assay relative to control; conditions: concentration not given here
Sequence of Beta-3 adrenergic receptor (P13945 whole entry, looked up): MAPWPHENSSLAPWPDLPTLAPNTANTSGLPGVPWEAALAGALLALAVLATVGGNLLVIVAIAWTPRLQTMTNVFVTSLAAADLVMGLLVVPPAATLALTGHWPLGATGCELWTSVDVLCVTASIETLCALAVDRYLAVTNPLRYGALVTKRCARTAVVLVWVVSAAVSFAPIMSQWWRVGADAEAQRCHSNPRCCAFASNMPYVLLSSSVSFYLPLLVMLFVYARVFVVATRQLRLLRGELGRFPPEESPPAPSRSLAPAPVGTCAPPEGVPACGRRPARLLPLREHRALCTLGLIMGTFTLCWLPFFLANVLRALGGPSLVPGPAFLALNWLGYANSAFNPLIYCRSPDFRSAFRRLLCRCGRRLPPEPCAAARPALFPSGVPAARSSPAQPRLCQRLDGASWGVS

Sequence of Alpha-2C adrenergic receptor (P18825 whole entry): as the sequence (P18825 whole entry) above

SMILES: OC1(c2ccc(Cl)c(C(F)(F)F)c2)CCN(CCCC(c2ccc(F)cc2)c2ccc(F)cc2)CC1 [PENFLURIDOL]
- Ki [1]: 445 nM
- Ki [2]: 602 nM
- inhibition [3]: 100%
- inhibition [4]: 94%
